This excerpt belongs to a sample that is enriched for hits.
T cruzi growth-1 – blocks T. cruzi growth in NIH3T3 culture; T. cruzi beta-gal in NIH3T3, GalScreen luminescence, 90 h; inhibition, % at 8.34 µM; 77,000 tested, 5.9% active;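 active = mean inhibition above about 93%, with at least 55% of replicates each passing it, limit read from the data, passing the limit was not always enough; inconclusive = only one of those two conditions holds; inactive = neither condition holds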
KDM4C inh – blocks human GASC-1 (KDM4C) demethylase activity; GST-KDM4C 2-372, H3K9me3 peptide, LANCE TR-FRET; inhibition, % at 12.5 µM; 96,000 tested, 0.15% active;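 active = mean replicate inhibition above about 25%, with at least 55% of replicates also reaching it, limit read from the data, passing the limit was not always enough; inconclusive = only one of those two conditions met; inactive = neither condition met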
Target sequence (Q9H3R0 2-372 limits assumed): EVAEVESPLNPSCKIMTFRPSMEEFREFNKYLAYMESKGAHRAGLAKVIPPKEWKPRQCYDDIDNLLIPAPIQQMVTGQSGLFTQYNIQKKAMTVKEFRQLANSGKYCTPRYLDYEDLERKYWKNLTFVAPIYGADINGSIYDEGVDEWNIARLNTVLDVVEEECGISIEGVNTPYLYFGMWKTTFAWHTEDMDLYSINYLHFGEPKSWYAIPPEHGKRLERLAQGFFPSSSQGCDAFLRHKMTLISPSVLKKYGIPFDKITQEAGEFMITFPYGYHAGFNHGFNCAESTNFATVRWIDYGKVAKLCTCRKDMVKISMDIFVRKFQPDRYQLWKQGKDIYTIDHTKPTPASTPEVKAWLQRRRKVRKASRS
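System: N-terminal GST-fused human GASC-1 (KDM4C) fragment, residues 2-372 / Amount: 10 nM GST-KDM4C in enzyme reaction / Also added: H3K9me3 peptide with Fe(II)/2OG / Times: 30 min demethylation and 1 h detection at room temperature / Signal: LANCE TR-FRET / Read-out basis: Fall in 671/618 emission ratio as inhibition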
IDH1 mut inh – blocks human IDH1 R132H reductase activity; O75874; diaphorase/resazurin fluorescence, 60 min; inhibition, % at 10 µM; 70,000 tested, 0.18% active; in the data active = inhibition above about 34%; inconclusive = no clear call, values can overlap the other calls; inactive = below about 11%
T cruzi growth-2 – inhibitors of T. cruzi proliferation; shares compounds with T cruzi growth-1; T. cruzi beta-gal in NIH3T3, GalScreen luminescence, 90 h; inhibition, % at 8.35 µM; 5,600 tested, 72% active; AID 651739;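 active = mean replicate inhibition above about 95% and at least 55% of replicates individually reaching it, limit read from the data; inconclusive = only one of the two criteria is met; inactive = neither criterion is met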
T cruzi growth-3 – inhibitors of T. cruzi proliferation. shares compounds with T cruzi growth-1. T. cruzi beta-gal in NIH3T3, GalScreen luminescence, 90 h. inhibition, % at 2.09 µM. 5,600 tested, 21% active. AID 651740;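 active = mean inhibition above about 95%, with at least 55% of replicates also reaching it, limit read from the data; inconclusive = meets just one of the two conditions; inactive = meets neither condition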
3T3 cytotox – kills mouse NIH/3T3 fibroblasts. shares compounds with T cruzi growth-1. NIH/3T3 viability, CellTiter-Glo ATP luminescence, 90 h. cytotoxicity (signal decrease), % at 8.35 µM. 5,600 tested, 14% active. AID 651742;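 active = mean signal decrease across replicates above about 35% based on untreated-well scatter, with enough replicates individually passing, limit read from the data; inconclusive = no rule stated though some were filed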
NIH3T3 tox 2 – NIH/3T3 (mouse) viability loss; 5,600 tested, 56% active; inhibition, % at 24.9 µM; shares compounds with T cruzi growth-1; NIH/3T3 viability, CellTiter-Glo ATP luminescence, 90 h;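 active = mean loss of cell viability signal at or above a set limit, and enough replicates individually reaching it; inconclusive = meets only the mean limit or only the replicate share; inactive = meets neither condition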
A number is an active result; 0 = inactive; ? = inconclusive; - = no result given.

SMILES	T cruzi growth-1	KDM4C inh	IDH1 mut inh	T cruzi growth-2	T cruzi growth-3	3T3 cytotox	NIH3T3 tox 2
CNC[C@@H]1Oc2ncc(C#CCC3CCCC3)cc2C(=O)N([C@H](C)CO)C[C@@H]1C	0	0	0	-	-	-	-
CC(C)CC#Cc1ccc2c(c1)O[C@@H](CN(C)S(=O)(=O)c1cccc(F)c1)[C@@H](C)CN([C@H](C)CO)S2(=O)=O	120	0	0	0	100	0	57
CC(C)CC#Cc1cnc2c(c1)C(=O)N([C@H](C)CO)C[C@H](C)[C@H](CN(C)Cc1cccc(F)c1)O2	?	0	0	107.2	0	0	0
C=C[C@](C)(CC[C@@]1(C)[C@H](C)C[C@H](O[C@@H]2O[C@@H](C)[C@H](O[C@@H]3O[C@H](COC(C)=O)[C@@H](O)[C@H](O)[C@H]3O)[C@@H](O)[C@H]2O)[C@@]2(C)C(C)=CCC[C@H]12)O[C@@H]1O[C@H](C)[C@H](O[C@@H]2O[C@@H](C)[C@H](O)[C@@H](O)[C@H]2O)[C@H](O)[C@H]1O	-	-	0	-	-	-	-
C[C@@H]1CCCCO[C@@H](CN(C)Cc2ccc(C(F)(F)F)cc2)[C@@H](C)CN([C@@H](C)CO)C(=O)c2cc(NC(=O)Nc3cccc4ccccc34)ccc2O1	?	0	0	108	100	0	0
COc1ccc(NC(=S)Nc2cnn(C)c2C(N)=O)c(OC)c1	-	-	0	-	-	-	-
Cc1cc(Br)ccc1NC(=O)CCCN1C(=O)c2ccccc2C1=O	-	-	0	-	-	-	-
COC(=O)N(C)C[C@@H]1OCc2cn(nn2)CCCC(=O)N([C@H](C)CO)C[C@H]1C	0	-	0	-	-	-	-
C[C@@H]1CN([C@@H](C)CO)C(=O)c2cc(C#CCc3ccccc3)cnc2O[C@H]1CN(C)C(=O)C1CCCCC1	114	0	-	105	0	0	106
C[C@@H]1CN([C@H](C)CO)S(=O)(=O)c2ccc(-c3cccc(F)c3)cc2O[C@@H]1CN(C)C(=O)c1cccc(F)c1	0	0	0	-	-	-	-
C[C@@H]1CN([C@H](C)CO)S(=O)(=O)c2ccc(-c3ccncc3)cc2O[C@H]1CN(C)Cc1ccncc1	0	0	-	-	-	-	-
CC(C)C#Cc1ccc([C@H]2[C@H](CO)N3CCCCN(S(=O)(=O)Cc4ccccc4)C[C@@H]23)cc1	109	0	-	106	0	0	104
C[C@@H]1CN([C@H](C)CO)S(=O)(=O)c2ccc(C#Cc3ccc(F)cc3)cc2O[C@H]1CN(C)C(=O)NC1CCCC1	0	0	0	-	-	-	-
COc1ccc(-c2ccc3c(c2)O[C@@H](CN(C)C(=O)c2ccccc2F)[C@H](C)CN([C@@H](C)CO)S3(=O)=O)cc1	110	0	0	0	0	47	79
C[C@H](CO)N1C[C@H](C)[C@H](CN(C)Cc2ccc(C(=O)Nc3ccccc3N)cc2)Oc2c(NC(=O)Nc3ccc4c(c3)OCO4)cccc2C1=O	0	0	0	-	-	-	-
CC(C)CC#Cc1ccc2c(c1)O[C@@H](CN(C)C(=O)c1ccncc1)[C@@H](C)CN([C@H](C)CO)S2(=O)=O	103.8	0	0	106.6	0	0	71.0
Cc1cccc(-c2ccc([C@H]3[C@H](CO)N4CCCCN(C(=O)c5cccnc5)C[C@@H]34)cc2)c1	116	0	-	102	0	39	32
CC(C)CC#Cc1ccc2c(c1)O[C@@H](CN(C)S(C)(=O)=O)[C@@H](C)CN([C@H](C)CO)S2(=O)=O	0	0	0	-	-	-	-
C[C@@H]1CN([C@H](C)CO)S(=O)(=O)c2ccc(C#Cc3ccccc3)cc2O[C@H]1CN(C)S(=O)(=O)c1cn(C)cn1	99	0	0	107	0	67	51
CN1c2ccc(-c3ccc(F)cc3)cc2[C@H]2[C@H](CCN2C(=O)C2CCOCC2)[C@H]1CO	0	0	-	-	-	-	-
CN1C(=O)c2ccccc2C(C(=O)NCc2ccco2)C1c1cn(C)c2ccccc12 (stereo not given)	-	-	0	-	-	-	-
COc1cccc(C(Nc2cc(C)ccn2)c2ccc3ccc(C)nc3c2O)c1 (stereo not given)	-	-	0	-	-	-	-
CC(C)C(=O)Nc1ccc2c(c1)C(=O)N(C)[C@@H]1CC[C@@H](CC(=O)NCc3ccc(F)cc3)O[C@@H]1CO2	96.0	0	-	0	0	0	0
CCOC(=O)c1sc(NC(=O)CSc2nc3c(c(C(F)(F)F)n2)CCCC3)c(C#N)c1C	-	-	0	-	-	-	-
C[C@@H]1CN([C@@H](C)CO)C(=O)c2cc(NS(=O)(=O)c3ccccc3)ccc2O[C@@H](C)CCCCO[C@@H]1CN(C)Cc1ccc(C(F)(F)F)cc1	0	0	0	-	-	-	-
SMILES	T cruzi growth-1	KDM4C inh	IDH1 mut inh	T cruzi growth-2	T cruzi growth-3	3T3 cytotox	NIH3T3 tox 2
Cc1ccc(S(=O)(=O)N(C)C[C@@H]2OCCCC[C@@H](C)Oc3ccc(NS(=O)(=O)c4ccc(Cl)cc4)cc3C(=O)N([C@@H](C)CO)C[C@@H]2C)cc1	110.4	0	-	99.6	113.1	0	45.5
Cc1c(-n2c(/C=C\c3ccc([N+](=O)[O-])o3)nc3ccccc3c2=O)c(=O)n(-c2ccccc2)n1C	-	-	0	-	-	-	-
COc1ccc(NC(=O)c2ccco2)cc1NC(=O)COc1cc(C)c(Cl)c(C)c1	-	-	0	-	-	-	-
CCN(CC)C(=O)c1cc(-c2ccc(Cl)c(Cl)c2)on1	-	-	0	-	-	-	-
C[C@@H]1CN([C@H](C)CO)C(=O)c2cc(NC(=O)Nc3cccc4ccccc34)ccc2O[C@H]1CN(C)Cc1ccc(-c2ccccc2)cc1	112.3	0	0	103.2	0	0	0
COc1ccc(C#Cc2cnc3c(c2)C(=O)N([C@H](C)CO)C[C@H](C)[C@@H](CN(C)CC2CCCC2)O3)cc1	0	0	0	-	-	-	-
CCCNC(=O)N(C)C[C@@H]1Oc2cc(-c3cccnc3)ccc2S(=O)(=O)N([C@H](C)CO)C[C@H]1C	0	0	0	-	-	-	-
COc1ccc(-c2cnc3c(c2)C(=O)N([C@H](C)CO)C[C@@H](C)[C@H](CN(C)S(=O)(=O)c2ccc(OC)cc2)O3)cc1	0	0	0	-	-	-	-
Cc1cc(=O)[nH]c(SCCOc2ccc(F)cc2)n1	-	-	0	-	-	-	-
C[C@@H]1CN([C@@H](C)CO)S(=O)(=O)c2ccc(C#Cc3ccccn3)cc2O[C@@H]1CN(C)Cc1ccccc1	108	0	0	109	0	43	0
COc1ccccc1NC(=O)Cn1nnc(-c2ccc(C(F)(F)F)cc2)n1	-	-	0	-	-	-	-
C[C@H]1CN([C@@H](C)CO)C(=O)c2cccc(NC(=O)Nc3ccc(C(F)(F)F)cc3)c2O[C@H]1CN(C)S(=O)(=O)c1cccs1	0	0	0	-	-	-	-
CCCN(C)C[C@H]1OCCCC[C@@H](C)Oc2ccc(NC(=O)Nc3ccccc3)cc2C(=O)N([C@H](C)CO)C[C@@H]1C	0	0	0	-	-	-	-
CC(=O)NC[C@H]1[C@@H](c2ccc(-c3ccccc3)cc2)[C@H](CO)N1C(=O)C1CC1	0	0	-	-	-	-	-
CC(C)C#Cc1ccc([C@@H]2[C@@H](CO)N(C(=O)c3ccccn3)[C@H]2C#N)cc1	0	0	-	-	-	-	-
COc1ccc(OC)c(NC(=O)Cn2nc([N+](=O)[O-])cc2C)c1	-	-	0	-	-	-	-
COc1cccc(-c2ccc([C@@H]3[C@H](CO)N4CCCCN(CC5CCOCC5)C[C@@H]34)cc2)c1	0	-	-	-	-	-	-
Cc1cccc(-c2ccc([C@H]3[C@H]4CN(S(=O)(=O)c5cccc(C)c5)CCCCN4[C@H]3CO)cc2)c1	0	0	-	-	-	-	-
Cc1cccc(-n2c(SCC(=O)O)nnc2-c2cccs2)c1C	-	-	0	-	-	-	-
CN(C)C(=O)c1ccc(-c2ccc3c(c2)[C@@H]2[C@@H](CCN2C(=O)C2CCOCC2)[C@@H](CO)N3C)cc1	102	0	-	107	0	0	0

Screens deposited in PubChem by Broad Institute.
